The values below come from article PMC7729387 (Journal of Antimicrobial Chemotherapy, 2020).

Converted amounts (≈) assume the structure as drawn. Like-named read-outs stand apart in the source and are kept apart here.

The subject of series [1] is type A and type B virus strains. To be noted: plaque-reduction assay; cited from earlier work.
For series [2] the test system is unchanged. The note with it: cited from earlier work.
Series [3] concerns A/WSN/33 (H1N1) strain. Nature of the series: PK/PD analysis, linear model. In kind it is in vivo, influenza A(H1N1) virus (BALB/c mice). The note with it: y = virus titre (log10 TCID50/mL).
The conditions of series [4]: humans; single-dose oral baloxavir marboxil; cited from earlier work.
Series [5] is described as follows: PK of baloxavir acid after oral baloxavir marboxil in A/WSN/33-infected mice. In kind it is in vivo, BALB/c mice. In outline:
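A/WSN/33-infected BALB/c mice each received a single oral dose of the prodrug at 0.5, 1.5, 5, 15 or 50 mg/kg. Blood was taken at 0.5–12 h, three mice per dose per timepoint. Plasma active acid and prodrug were measured by LC-MS/MS.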

The test system of series [6] is A/WSN/33 (H1N1) strain. Nature of the series: PK/PD analysis, sigmoid Emax model. In kind it is in vivo, influenza A(H1N1) virus (BALB/c mice). The note with it: for E max (estimate) / E 0 (estimate): y = virus titre (log10 TCID50/mL). The method, boiled down:
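A/WSN/33-infected BALB/c mice were dosed subcutaneously from day 5 at 0.0625–8 mg/kg q24h, q12h or q6h for 1 day, five per group, in Tween 80/copolymer carbonate vehicle at pH ~9. Lung titres were read 24 h later by MDCK TCID50. PK parameters came from mean plasma levels after single 0.125–8 mg/kg doses, scaled for 0.0625–4 mg/kg. A sigmoid Emax model was fitted to individual-mouse titres and judged by adjusted R².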

Series [7] can be described thus: PK of baloxavir acid after subcutaneous baloxavir acid in A/WSN/33-infected mice. It is filed as in vivo, BALB/c mice. The note with it: sc baloxavir acid 0.125, 0.5, 2 and 8 mg/kg.
Series [8] concerns A/WSN/33 (H1N1) strain. It is filed as in vivo, influenza A(H1N1) virus (BALB/c mice).
A further series concerns influenza A virus. To be noted: 10 mg/kg, q24h daily, nude mice; cited from earlier work.
The next series deals with B/Hong Kong/5/72. It is filed as in vivo, influenza type B virus (BALB/c mice). To be noted: oral 15 mg/kg twice daily.
The next series relates to A/Hong Kong/8/68 (H3N2). It is filed as in vivo, influenza A(H3N2) virus (BALB/c mice). The note with it: oral 15 mg/kg twice daily.
A further series has as its system influenza virus. To be noted: cited from earlier work.
The subject of series [9] is A/Osaka/129/2009 (H1N1pdm09). More on the design: species or system influenza A(H1N1)pdm09 virus (BALB/c mice). To be noted: mouse, in vivo, po, 5 mg/kg.
Where [10] appears, read: BXA in plasma, oral BXM 0.5 mg/kg.
Setting [11] is: BXA in plasma, oral BXM 1.5 mg/kg.
Where [12] appears, read: BXA in plasma, oral BXM 5 mg/kg.
[13] abbreviates: BXA in plasma, oral BXM 15 mg/kg.
The mark [14] stands for this setting: BXA in plasma, oral BXM 50 mg/kg.
The mark [15] stands for this setting: 24 h after single-dose oral treatment, patients with uncomplicated influenza, ref Phase 3 baloxavir marboxil studies.
Where [16] appears, read: […], 24 h after initial dosing, 15 mg/kg.

As for `O=C1c2c(O)c(=O)ccn2N([C@@H]2c3ccccc3SCc3c2ccc(F)c3F)[C@@H]2COCCN12` [baloxavir acid], the “inhibitory values, type A more potent than type B virus strains” value is 6- to 12 fold in series [1] and 4- to 5 fold in [2]. Besides, the “E 0 (estimate)” value is 5.141 in the series with A/WSN/33 (H1N1) strain [3] (x = T >2 (h)); 4.095 with A/WSN/33 (H1N1) strain [3] (x = T >10 (h)); 3.569 in the series on A/WSN/33 (H1N1) strain [3] (x = T >50 (h)); 3.928 in the series with A/WSN/33 (H1N1) strain [6] (x = C 24 (ng/mL)); 3.806 in the series with A/WSN/33 (H1N1) strain [6] (x = C max (ng/mL)); 3.958 in the series on A/WSN/33 (H1N1) strain [6] (x = C τ (ng/mL)). The “E 0 (estimate)” value with A/WSN/33 (H1N1) strain [6] (x = T >50 (h)) is 3.588. The “half-life in plasma compared with that in mice” value in series [4] is on record as > 10 fold. In series [5] (BXA in plasma after oral baloxavir marboxil 0.5–50 mg/kg), the “plasma exposure versus dose” value is reported as “increased dose proportionally up to 15 mg/kg”. Also, the “AUC0–12” value in series [5] (setting [10]) is given as 22.0 ng·h/mL; in series [5] (setting [11]), 62.6 ng·h/mL; in [5] (setting [12]), 242 ng·h/mL; in series [5] (setting [13]) it was 648 ng·h/mL; in series [5] (setting [14]), 1580 ng·h/mL. The “AUC0–∞” value is given as 22.7 ng·h/mL in [5] (setting [10]); 66.1 ng·h/mL in series [5] (setting [11]); 252 ng·h/mL in series [5] (setting [12]); 670 ng·h/mL in series [5] (setting [13]); 1690 ng·h/mL in series [5] (setting [14]). The C max in [5] (setting [10]) is 5.05 ng/mL; in series [5] (setting [11]), 14.3 ng/mL; in series [5] (setting [12]), 45.7 ng/mL; in series [5] (setting [13]), 175 ng/mL; in [5] (setting [14]), 284 ng/mL. Besides, the T max in series [5] (setting [10]) stood at 1.00 h; in series [5] (setting [11]) it was 1.00 h; in [5] (setting [12]) it was 0.500 h; in series [5] (setting [13]) it was 0.500 h; in series [5] (setting [14]), 2.00 h. In addition, the “t ½,z” value amounted to 2.24 h in series [5] (BXA in plasma, oral BXM 0.5 mg/kg, t½,4–10 h); 2.56 h in series [5] (BXA in plasma, oral BXM 1.5 mg/kg, t½,6–12 h); 2.45 h in series [5] (BXA in plasma, oral BXM 5 mg/kg, t½,6–12 h); 2.26 h in series [5] (BXA in plasma, oral BXM 15 mg/kg, t½,6–12 h); 3.14 h in series [5] (BXA in plasma, oral BXM 50 mg/kg, t½,6–12 h). Besides, the “t½,z (half-life in mouse plasma)” value in series [5] (BXA in plasma, oral baloxavir marboxil 0.5–50 mg/kg, range over doses) is 2.24 to 3.14 h. The “E max (estimate)” value was 1.091 with A/WSN/33 (H1N1) strain [6] (x = AUC0–24 (ng·h/mL)); 1.499 with A/WSN/33 (H1N1) strain [6] (x = C 24 (ng/mL)); 1.022 with A/WSN/33 (H1N1) strain [6] (x = C max (ng/mL)); 1.554 with A/WSN/33 (H1N1) strain [6] (x = C τ (ng/mL)); 1.913 in the series on A/WSN/33 (H1N1) strain [6] (x = T >50 (h)). Also, the “EC50 (estimate)” value in the series on A/WSN/33 (H1N1) strain [6] (x = C 24) was 4.767 ng/mL (≈ 9.86 nM); in the series on A/WSN/33 (H1N1) strain [6] (x = C max) it was 42.528 ng/mL (≈ 88 nM); in the series on A/WSN/33 (H1N1) strain [6] (x = C τ) it was 4.108 ng/mL (≈ 8.5 nM). In series [7], the “plasma concentration versus dose” value was “increased dose proportionally from 0.125 to 8 mg/kg”. The “virus titres versus vehicle or oseltamivir phosphate 5 eq mg/kg, q12h” value in the series on A/WSN/33 (H1N1) strain [8] ([…], 24 h post-treatment initiation, all groups) is reported as “numerically lower”.
On to `COC(=O)OCOc1c2n(ccc1=O)N([C@@H]1c3ccccc3SCc3c1ccc(F)c3F)[C@@H]1COCCN1C2=O` [baloxavir marboxil], for which the “clearance of virus from the respiratory organs” value in the series on influenza A virus is “did not clear the virus from the respiratory organs”. In addition, the “decrease in virus titre compared with oseltamivir phosphate at 5 eq mg/kg” value (“decrease in virus titre” below) with B/Hong Kong/5/72 came to 0.97 log10 TCID50/mL. In the series on A/Hong Kong/8/68 (H3N2), the “decrease in virus titre” value is recorded as 2.16 log10 TCID50/mL. Moreover, in the series with influenza virus (setting [15]), the “greater viral load reduction than after oseltamivir phosphate” value is 2.0 log10 TCID50/mL and the “greater viral load reduction than after placebo” value is on record as 3.5 log10 TCID50/mL. Further, the Symptom resolution entry in the series on influenza virus (type A virus infections) is on record as “faster with baloxavir marboxil than placebo, but not oseltamivir phosphate”. For the same molecule, the “baloxavir marboxil in plasma” value in [5] (after oral baloxavir marboxil, data not shown) is given as “undetectable in almost all infected mice”. The “virus titre reduction in mice infected with the H1N1pdm09 strain” value in [9] is recorded as ≥ 100 fold. Further, in the series with A/WSN/33 (H1N1) strain [8] (setting [16]), the “virus titres declined compared with oseltamivir phosphate 5 or 50 eq mg/kg, q12h” value turned out to be 2 log10 TCID50/mL and the “virus titres declined compared with vehicle” value is listed as > 3 log10 TCID50/mL. Further, the “virus titres compared with the clinically equivalent or higher dose of oseltamivir phosphate” value in the series with A/WSN/33 (H1N1) strain [8] (mouse, in vivo, po, 1.5 mg/kg) is on record as “significantly reduced virus titres”. Further, in the series with A/WSN/33 (H1N1) strain [8] (mouse, in vivo, po, 5 mg/kg), the “Lung virus titres versus each NAI or favipiravir” value is “significantly lower”. In addition, the “decrease in virus titre” value in the series with A/WSN/33 (H1N1) strain [8] (oral 15 mg/kg twice daily) is 2.64 log10 TCID50/mL.
For the molecule `CCOC(=O)C1=C[C@@H](OC(CC)CC)[C@H](NC(C)=O)[C@@H](N)C1` [oseltamivir phosphate, reference compound], the “reduction in virus titres compared with vehicle” value in the series on A/WSN/33 (H1N1) strain [8] (mouse, in vivo) is on record as 0.5–1 log10.
